This is a sample that favours compounds with a hit; in the whole collection about 2.3% have one here.
TRPC6 act – mouse TRPC6 channel activation; Q61143; HEK293-TRPC6 membrane potential dye fluorescence; stronger effect = higher value; B-score at 10 µM; 310,000 tested, 0.13% active;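 active means B-score of the integrated fluorescence ratio above library mean plus 3 SD, and starting fluorescence ratio within library mean plus 5 SD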;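 further: higher score means more depolarization so channel activation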
Target sequence (Q61143 whole entry, looked up): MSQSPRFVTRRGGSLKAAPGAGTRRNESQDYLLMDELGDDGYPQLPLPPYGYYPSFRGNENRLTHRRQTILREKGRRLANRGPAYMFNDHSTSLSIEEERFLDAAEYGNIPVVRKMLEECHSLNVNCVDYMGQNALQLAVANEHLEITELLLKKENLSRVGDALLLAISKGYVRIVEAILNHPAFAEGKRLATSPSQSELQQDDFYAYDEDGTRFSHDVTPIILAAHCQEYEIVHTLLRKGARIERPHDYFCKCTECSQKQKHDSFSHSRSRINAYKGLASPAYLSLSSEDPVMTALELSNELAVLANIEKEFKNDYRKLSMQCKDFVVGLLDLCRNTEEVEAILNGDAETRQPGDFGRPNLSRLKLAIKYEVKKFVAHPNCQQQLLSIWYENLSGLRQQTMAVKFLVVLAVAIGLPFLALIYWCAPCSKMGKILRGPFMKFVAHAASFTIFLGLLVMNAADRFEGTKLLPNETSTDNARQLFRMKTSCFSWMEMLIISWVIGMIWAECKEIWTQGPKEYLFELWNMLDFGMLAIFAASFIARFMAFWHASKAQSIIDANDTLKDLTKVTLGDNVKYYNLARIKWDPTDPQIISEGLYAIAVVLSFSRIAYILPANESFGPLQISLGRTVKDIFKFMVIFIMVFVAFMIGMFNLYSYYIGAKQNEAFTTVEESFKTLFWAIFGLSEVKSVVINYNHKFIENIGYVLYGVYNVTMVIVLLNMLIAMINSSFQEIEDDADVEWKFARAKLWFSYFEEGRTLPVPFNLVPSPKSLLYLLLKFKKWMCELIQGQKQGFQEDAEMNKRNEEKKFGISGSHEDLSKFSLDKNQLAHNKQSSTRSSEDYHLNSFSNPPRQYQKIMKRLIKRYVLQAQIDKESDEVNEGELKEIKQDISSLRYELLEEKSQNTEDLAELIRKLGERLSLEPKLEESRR
TRPC6 inhibitor – inhibitors of mouse TRPC6 channel. B-score at 10 µM. Q61143. HEK293-TRPC6, membrane potential dye, ACh-evoked depolarization; stronger effect = lower value. 310,000 tested, 1.1% active. AID 2553;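 active means B-score under library mean minus 3 SD, initial fluorescence not abnormally high, positive integrated signal ratio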;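 further: B-score derived from integrated fluorescence ratio over the kinetic read; more negative B-score means stronger inhibition of depolarization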
TRPC4 inh – blocks the mouse TRPC4 cation channel. Q9QUQ5. HEK293 TRPC4beta/mu-opioid, DAMGO-evoked Fluo4 calcium flux; stronger effect = lower value. B-score at 10 µM. 300,000 tested, 0.39% active;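 active means B-score over 3 SD under the library average, no early fluorescence shift, positive overall ratio signal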
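Material: HEK293 cells with stable TRPC4beta plus mu-opioid receptor expression / Probe or stimulus: DAMGO in two steps, submaximal then maximal / Compound: single concentration per test compound / Technique: kinetic Fluo4 fluorescence imaging of calcium influx / Read-out: per-well B score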
TRPC4 act – activators of mouse TRPC4 channel; Q9QUQ5; HEK293 TRPC4beta/mu-opioid, Fluo4 calcium fluorescence; stronger effect = higher value; B-score at 10 µM; 310,000 tested, 0.49% active;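 active means B-score above 5 SD of library B-scores, and initial fluorescence ratio not above library mean plus 5 SD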;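 further: positive B-score marks a calcium rise read as TRPC4 activation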
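Material: TRPC4beta and mu-opioid receptor HEK293 stable cells | Incubation: 45 min room-temperature Fluo4 loading, 110 s read | Detection: Kinetic Fluo4 calcium fluorescence | Measure: Integrated baseline-normalised fluorescence ratio, converted to per-well B score | Benchmarks: Low control buffer alone, high control maximal DAMGO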
TRPC4 PAM – allosterically enhances the mouse TRPC4 cation channel | 310,000 tested, 0.42% active | HEK293 TRPC4beta/mu-opioid, DAMGO EC20, Fluo-4 Ca2+ flux; stronger effect = higher value | AID 2227 | B-score at 10 µM | Q9QUQ5;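 active means B-score of calcium response area above 5 SD of library B-scores, with initial fluorescence ratio within 5 SD of library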;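 further: B-score of integrated fluorescence ratio over time as area under calcium response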
* = called active by the depositor; i = inactive.

SMILES | TRPC6 act | TRPC6 inhibitor | TRPC4 inh | TRPC4 act | TRPC4 PAM
Cc1cc(OCCN2CCCC2)ccc1[N+](=O)[O-] | i | i | i | i | 30*
COc1ccc(-c2cc(C#N)nc(N3CCNCC3)n2)cc1 | i | i | i | 129* | i
O=C(NCCc1cccc(Cl)c1)c1ccc(OC2CCN(Cc3ccccn3)CC2)cc1 | i | i | i | 150* | i
Cc1cccc(NC(=S)NC2CC3CCCC(C2)N3Cc2ccccc2)c1C (stereo not given) | i | i | i | 65* | i
Cc1cc(N2CCOCC2)nc2ccc(NC(=O)CCC(=O)N3CCN(c4ccccc4)CC3)cc12 | i | i | i | i | i
O=C(CCC1CCN(C(=O)c2ccccc2Cl)CC1)NCc1ccc(F)cc1 | i | i | i | i | i
CCCCCCCc1c(O)nc(SCCN(C)C)[nH]c1=O | i | i | i | 81* | 10*
O=C(c1cccc(F)c1)N1CCN(C2CCCCC2)CC1 | i | i | i | i | i
CCOC(=O)Cc1csc(NC(=O)c2ccc3ccccc3n2)n1 | i | i | i | i | i
CCCc1cc(C(=O)Nc2cc(OC)c(Cl)cc2OC)no1 | i | i | i | i | i
Cc1cc(C[n+]2ncsc2N)c2ncccc2c1 | i | i | i | i | i
CC(C)c1ccc(S(=O)(=O)N2CCN(C(=O)C3CCCCC3)CC2)cc1 | i | i | i | i | i
O=c1[nH]cnc2sc3c(c12)CCN(Cc1ccccc1)C3 | i | i | i | i | i
COC(=O)c1sc(-c2ccc(C(C)(C)C)cc2)cc1NC(=O)c1ccccc1C(=O)O | i | i | i | i | 12*
CCCCN(CC)CCCNC(=O)Cn1nc(Cc2ccncc2)c2ccccc2c1=O | i | i | i | 133* | i
CCC(=O)c1cc2c(C)cc(=O)oc2c(C)c1OC(=O)C(C)C | i | i | -6* | i | i
CCCN(CCC)CCCNS(=O)(=O)c1ccc2c(c1)oc(=O)n2C | i | i | i | 56* | i
Cc1ccccc1N(C(=O)c1snc(C(N)=O)c1N)C(C(=O)NC1CCCCC1)c1ccc(O)cc1 (stereo not given) | i | i | i | i | i
COc1ccc(F)cc1CSc1nnnn1-c1ccc(O)cc1 | i | i | -5* | i | i
CCc1ccc2[nH]c(=O)c(C3C(C#N)=C(N)Oc4c3ccc3cccnc43)cc2c1 (stereo not given) | i | -5.9* | i | i | i
CCCCN(CCCNC(=O)c1ccc(CS(=O)(=O)c2ccc(OC)cc2)o1)Cc1ccccc1 | i | i | -6* | i | i
CCOC(=O)c1c(N)sc(C(O)(C(F)(F)F)C(F)(F)F)c1-c1ccccc1 | i | i | -7* | i | i
c1ccc2[nH]c(NCCCN3CCOCC3)nc2c1 | i | i | i | i | i
Cc1cccc(-n2c(CCc3ccccc3)nnc2SCC(=O)c2ccccc2)c1 | i | i | i | i | i
COc1ccc(CC(=O)Nc2ccccc2Oc2ccccc2)cc1 | i | i | -6* | i | i
SMILES | TRPC6 act | TRPC6 inhibitor | TRPC4 inh | TRPC4 act | TRPC4 PAM
COC(=O)[C@@]12CCCCN1[C@H](c1ccc(-c3ccc(C(C)=O)cc3)cc1)[C@@H]1C(=O)N(C)C(=O)[C@@H]12 | i | i | i | i | 43*
Cc1nc2c3cc(Cl)ccc3n(CCN3CCCCC3)c2s1 | i | i | -6* | i | i
Cc1ccccc1Cn1c(CN2CCc3ccccc3C2)nc2c1c(=O)n(C)c(=O)n2C | i | i | i | 52* | 119*
CCCOc1ccc(NC(=O)CC2C(=O)N(CC)C(=S)N2CCNC(C)=O)cc1 (stereo not given) | i | i | i | i | i
CCc1ccc(Nc2n[n+](-c3ccccc3)c(-c3ccc(N(CC)CC)cc3)s2)cc1 | i | i | i | i | i
O=C(OCC(=O)C12CC3CC(CC(C3)C1)C2)c1cnccn1 | i | i | i | i | i
O=c1oc2ccc(Cl)cc2cc1-c1ccccc1 | i | i | i | i | i
Cc1ccc(C)c(OCCCCn2ccnc2)c1 | i | i | i | 133* | i
Cc1ccsc1C(=O)NC1CCCN(Cc2ccc(Cl)cc2)C1 (stereo not given) | i | i | i | 75* | i
CCN1C(=O)CSC1=NC12CC3CC(CC(C3)C1)C2 | i | i | -5* | i | i
CN(Cc1ccccc1)C(=O)c1cn(C)c2ccc(S(=O)(=O)N3CCCC3)cc2c1=O | i | i | i | i | 12*
CCOC(=O)c1c(N)sc2c1CCCC2 | i | i | i | i | i
CCCC1Cc2nc(N3CCCCC3)c(C#N)cc2CO1 (stereo not given) | i | i | i | i | 10*
O=C(N/N=C/c1cccc(OCC(=O)N2CCCC2)c1)C(=O)Nc1ccccc1F | i | i | i | i | i
CCOC(=O)C1(CCOc2ccccc2)CCN(Cc2cccc3c2OCO3)CC1 | i | i | -7* | i | i
Cn1c(N2CCN(C(=O)NCc3ccccc3)CC2)nc2ccccc21 | i | i | i | i | i
COC(=O)c1ccc(CSc2nc3ccccc3c(=O)n2C)o1 | i | i | i | i | i
O=C(CCc1ccccc1)NNC(=S)NC(=O)c1ccccc1 | i | i | i | 150* | i
CCCn1c(Nc2ccccc2C)nc2ccccc21 | i | i | -5* | i | i
CCOc1ccccc1N(CC(=O)NCCc1ccccc1)C(=O)CCC(=O)Nc1ccccn1 | i | i | i | i | i
CC1CCN(CCCCOc2ccc(C(C)(C)C)cc2)CC1 | i | i | i | i | i
CC(C)CCOc1ccc(C(=O)NCC(c2ccco2)N(C)C)cc1 (stereo not given) | i | i | -7* | i | i
CCCNC(=O)OCCC12CC3CC(CC(C3)C1)C2 | i | i | i | i | 10*
N#Cc1c(NC(=S)NC(=O)c2ccccc2)sc2c1CCN(CCc1ccccc1)C2 | i | i | i | i | i

Screens as filed in PubChem.
